An excerpt weighted towards active compounds, which were near 3.7% of everything screened.
NPY-Y1 PAM-ag: human NPY-Y1 potentiation or agonism, primary screen. NPY-Y1 expressing cells, potentiator/agonist activation. AID 1304. actives 0.37% (n = 220,000). activation, % at 3.6 µM. P25929; in the data active = activation above about 33%, passing the limit was not always enough;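 note: cells stimulated with NPY at EC10 then isoproterenol at EC100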
Target sequence (P25929 whole entry, looked up): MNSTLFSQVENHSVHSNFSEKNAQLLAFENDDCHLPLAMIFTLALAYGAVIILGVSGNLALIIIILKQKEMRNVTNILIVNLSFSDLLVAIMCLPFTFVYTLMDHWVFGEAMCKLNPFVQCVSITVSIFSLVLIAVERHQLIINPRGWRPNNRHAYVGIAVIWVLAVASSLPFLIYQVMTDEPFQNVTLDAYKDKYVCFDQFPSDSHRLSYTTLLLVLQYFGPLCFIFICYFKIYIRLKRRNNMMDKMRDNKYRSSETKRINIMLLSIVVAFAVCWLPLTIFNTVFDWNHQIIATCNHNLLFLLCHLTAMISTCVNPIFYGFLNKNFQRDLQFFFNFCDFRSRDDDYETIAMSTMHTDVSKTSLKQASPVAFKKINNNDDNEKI
NPY Y1 blocker: blocks the human neuropeptide Y Y1 receptor. P25929. HEK293-CNG Y1 cells, membrane potential fluorescence; NPY at EC95, then isoproterenol. inhibition, % at 3.6 µM. actives 1% (n = 200,000). AID 1040;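 active = inhibition above the campaign mean inhibition of all tested compounds plus 3 SD, cut at about 20% in these data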
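Material: HEK293 cells with Y1 receptor plus CNG channel; times: compound incubation 1 h at room temperature, readout 45 min post-stimulation; signal: fluorescence, membrane potential probe; read-out basis: fluorescence ratio normalized to % inhibition between controls; benchmarks: full-block control isoproterenol-only wells, zero-block control NPY plus isoproterenol wells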
NPY-Y2 antag: blocks the human neuropeptide Y Y2 receptor. P49146. NPY-Y2 expressing cells, antagonist mode. inhibition, % at 2.7 µM. actives 0.99% (n = 140,000). AID 793; in the data active = inhibition above about 17%
Target sequence (P49146 whole entry, looked up): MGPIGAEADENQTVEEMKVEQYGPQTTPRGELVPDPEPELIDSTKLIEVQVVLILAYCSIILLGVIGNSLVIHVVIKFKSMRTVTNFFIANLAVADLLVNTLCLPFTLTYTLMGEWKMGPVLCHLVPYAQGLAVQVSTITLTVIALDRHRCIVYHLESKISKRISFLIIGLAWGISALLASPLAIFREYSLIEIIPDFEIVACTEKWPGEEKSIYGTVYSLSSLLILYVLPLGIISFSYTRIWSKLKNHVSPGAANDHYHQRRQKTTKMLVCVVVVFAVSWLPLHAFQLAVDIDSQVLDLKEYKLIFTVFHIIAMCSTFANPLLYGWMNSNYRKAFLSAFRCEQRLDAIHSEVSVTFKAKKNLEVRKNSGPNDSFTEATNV
Furin inh: blocks human furin protease activity. purified furin, fluorogenic substrate cleavage. actives 0.061% (n = 220,000). inhibition, % at 20 µM or 30 µM; in the data active = inhibition above about 25%
KCC2 mod: modulates chloride dependent transport by human KCC2 | actives 2.2% (n = 190,000) | KCC2 cells, thallium flux FluoZin-2 fluorescence | AID 1456 | Q9H2X9 | B-score of Tl+ flux slope (higher = more flux/activation; lower = inhibition) at 10 µM;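 active = thallium flux slope and its plate-corrected score both differing from the plate sample mean at a set confidence after two filtering rounds, in either direction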;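 note: slope of fluorescence scaled to starting intensity during 10 to 20 s after thallium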
NPY-Y2 PAM-ag: potentiators or agonists of human neuropeptide Y receptor Y2; activation, % at 3.6 µM; P49146; actives 0.45% (n = 220,000); AID 1359; cells expressing NPY-Y2, potentiator/agonist read-out; in the data active = activation above about 27%;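 note: cells stimulated with NPY near EC25 plus isoproterenol at EC100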
NPY-Y1 pot conf: human NPY-Y1 potentiation or agonism, confirmation | shares compounds with NPY-Y1 PAM-ag | cell-based NPY-Y1 potentiator/agonist assay | activation, % at 3.6 µM | actives 20% (n = 280); in the data active = activation above about 45%;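 note: cells challenged with NPY at its EC10 plus isoproterenol stimulus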
NPY-Y2 counter: potentiates or activates NPY-Y2, counter-screen for NPY-Y1 hits; activation, % at 3.6 µM; HEK293-CNG cells, membrane-potential fluorescence (FLIPR), 1536-well; shares compounds with NPY-Y1 PAM-ag; AID 1649; actives 20% (n = 280); in the data active = activation above about 33%
NPY-Y1 agonist: counter-screen for NPY-Y1 potentiators: agonists of human NPY-Y1 | shares compounds with NPY-Y1 PAM-ag | HEK293 Y1-CNGC, membrane potential fluorescence, agonist mode | activation, % at 3.6 µM | actives 50% (n = 280) | AID 1697;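 active = percent activation above the mean of DMSO-only control wells plus 3 SD of those wells, cut at about 18% in these data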;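 note: cells challenged with isoproterenol plus Ro 20-1724 with no NPY in test wells; Y1 agonism lowers isoproterenol-driven cAMP and reduces probe fluorescence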
NPY-Y2 ag: activates human NPY-Y2, counter-screen for NPY-Y1 hits. shares compounds with NPY-Y1 PAM-ag. actives 67% (n = 280). AID 1698. activation, % at 3.6 µM. HEK293 Y2-CNGC, membrane potential fluorescence, agonist mode;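 active = activation above the solvent-only control wells' mean plus 3 SD, cut at about 11% in these data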;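 note: agonism lowers cAMP so well fluorescence drops in active wells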
CNGC inh 2: blocks cyclic nucleotide gated channel in NPY-Y1 counter-screen. shares compounds with NPY-Y1 PAM-ag. HEK293-CNG parental, isoproterenol cAMP, membrane potential fluorescence. inhibition, % at 3.6 µM. actives 42% (n = 280). AID 1704;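 active = inhibition above the mean of stimulated solvent-only control wells plus 3 SD, cut at about 22% in these data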
Each line names hits and unclear results; the compound was inactive in the other large screens (follow-up assays come after a bar, where shown).

O=C1c2ccccc2NC(c2ccc(-c3cccc([N+](=O)[O-])c3)o2)N1O (stereo unspecified)	none
COc1ccccc1-c1cc(C(F)(F)F)nc(S(C)(=O)=O)n1	none
CC1(C)Cc2c(cnn2-c2ccccc2)-c2c1c1ccccc1n2CC(O)CBr (stereo unspecified)	NPY-Y1 PAM-ag 50 | NPY-Y1 pot conf inactive | NPY-Y2 counter inactive | NPY-Y1 agonist inactive | NPY-Y2 ag 12 | CNGC inh 2 inactive
O=C(CSCc1ccccc1)Nc1ccc2c(c1)OCO2	none (no result: KCC2 mod)
Cc1ccc(OCC(O)CN2CCN(c3ccccc3)CC2)cc1 (stereo unspecified)	none
CC(C)[C@H](NC(N)=O)C(=O)Nc1cccc(S(=O)(=O)N2CCOCC2)c1	none (no result: NPY-Y2 antag)
Cn1cc([N+](=O)[O-])c(C(=O)Nc2ccc(C3CCCCC3)cc2)n1	NPY-Y1 PAM-ag 37 (no result: NPY-Y2 antag) | NPY-Y1 pot conf inactive | NPY-Y2 counter inactive | NPY-Y1 agonist 19 | NPY-Y2 ag 17 | CNGC inh 2 inactive
COc1ccccc1Cn1c(SCC(N)=O)nc2c(oc3ccccc32)c1=O	none (no result: NPY-Y2 antag)
CC1=NN(C(=O)COc2ccccc2C)C(O)(c2ccc(Cl)cc2)C1 (stereo unspecified)	none
Cc1onc(-c2c(Cl)cccc2Cl)c1C(N)=O	none
COc1ccc(-c2nc3ccccc3n2Cc2ccccc2)cc1	none
O=C(CSCSCC(=O)Nc1ccc2c(c1)OCO2)Nc1ccc2c(c1)OCO2	NPY-Y1 PAM-ag 46 | NPY-Y1 pot conf inactive | NPY-Y2 counter inactive | NPY-Y1 agonist inactive | NPY-Y2 ag inactive | CNGC inh 2 inactive
CCN(CC(=O)NC(C)(C)C)C(=O)c1ccc2c(c1)S(=O)(=O)c1ccccc1C2=O	none (no result: NPY-Y2 antag)
CCCCC(=O)N(Cc1ccc(F)cc1)C1CCS(=O)(=O)C1 (stereo unspecified)	none (no result: NPY Y1 blocker, NPY-Y2 antag)
COc1nccnc1NS(=O)(=O)c1ccc(NS(=O)(=O)c2ccc(NC(C)=O)cc2)cc1	NPY-Y1 PAM-ag 81 (no result: KCC2 mod) | NPY-Y1 pot conf inactive | NPY-Y2 counter inactive | NPY-Y1 agonist inactive | NPY-Y2 ag inactive | CNGC inh 2 inactive
CCCCOc1ccc2c(c1)C(=O)c1cc(O)ccc1-2	NPY-Y1 PAM-ag 38 (no result: NPY-Y2 antag) | NPY-Y1 pot conf 49 | NPY-Y2 counter 41 | NPY-Y1 agonist 40 | NPY-Y2 ag 39 | CNGC inh 2 33
COc1ccc(-n2nc3ccc(NS(C)(=O)=O)cc3n2)cc1Cl	NPY-Y1 PAM-ag 42 | NPY-Y1 pot conf inactive | NPY-Y2 counter inactive | NPY-Y1 agonist 46 | NPY-Y2 ag 16 | CNGC inh 2 inactive
O=C(CNC1CCCCC1)Nc1cc(S(=O)(=O)N2CCOCC2)ccc1Cl	none (no result: NPY-Y2 antag)
CS/C(Nc1cc(Cl)ccc1Cl)=C(/C#N)C(=O)c1ccco1	NPY-Y1 PAM-ag 51 (no result: NPY Y1 blocker, NPY-Y2 antag, KCC2 mod) | NPY-Y1 pot conf inactive | NPY-Y2 counter inactive | NPY-Y1 agonist inactive | NPY-Y2 ag 16 | CNGC inh 2 inactive
CCCN(Cc1cc2ccc(C)cc2[nH]c1=O)S(=O)(=O)c1ccccc1	none
CCCOC(=O)c1c(-c2ccc(C)cc2C)csc1NC(=O)C1C2CCC(O2)C1C(=O)O (stereo unspecified)	NPY-Y1 PAM-ag 48 | NPY-Y1 pot conf inactive | NPY-Y2 counter inactive | NPY-Y1 agonist 18 | NPY-Y2 ag 13 | CNGC inh 2 inactive
Cc1onc(-c2c(Cl)cccc2Cl)c1C(=O)n1nnc2ccccc21	NPY-Y1 PAM-ag 45 | NPY-Y1 pot conf inactive | NPY-Y2 counter inactive | NPY-Y1 agonist inactive | NPY-Y2 ag inactive | CNGC inh 2 inactive
Cc1cccc(C)c1NC1=NC(=S)N(c2ccc(C(=O)O)cc2)C12CCCCC2	none (no result: NPY-Y2 antag)
COc1cc(OC)cc(C(=O)Nc2ccc(NC(=O)c3ccco3)c(Cl)c2)c1	NPY-Y1 PAM-ag 67 (no result: NPY-Y2 antag) | NPY-Y1 pot conf inactive | NPY-Y2 counter inactive | NPY-Y1 agonist inactive | NPY-Y2 ag inactive | CNGC inh 2 inactive
Cc1ccccc1-n1nc(C(=O)c2cccs2)cc(-c2nc3ccccc3[nH]2)c1=N	NPY-Y1 PAM-ag 48 | NPY-Y1 pot conf 73 | NPY-Y2 counter 65 | NPY-Y1 agonist 62 | NPY-Y2 ag 66 | CNGC inh 2 62
CS(=O)(=O)N1CCN(CC(=O)NC2CCCCC2)CC1	none (no result: NPY-Y2 antag)
CCC(CC)C(=O)Nc1c2c(nn1-c1ccc(OC)cc1)CS(=O)C2 (stereo unspecified)	NPY-Y1 PAM-ag 41 | NPY-Y1 pot conf inactive | NPY-Y2 counter inactive | NPY-Y1 agonist inactive | NPY-Y2 ag inactive | CNGC inh 2 inactive
COc1ccc(Cl)cc1C(=O)NNC(=O)CN1C(=O)C2CC=CCC2C1=O (stereo unspecified)	none (no result: NPY-Y2 antag)
COc1cc2c(cc1NC(=O)C(C)OC(=O)C1CC(=O)N(Cc3ccco3)C1)oc1ccccc12 (stereo unspecified)	NPY-Y1 PAM-ag 124 | NPY-Y1 pot conf inactive | NPY-Y2 counter inactive | NPY-Y1 agonist inactive | NPY-Y2 ag 16 | CNGC inh 2 inactive
Cc1nc(CSc2nc3[nH]ncc3c(=O)n2-c2ccccc2)cs1	none (no result: KCC2 mod)
COc1ccc(C)cc1N(C(=O)COc1cccc(F)c1)c1nc2ccccc2s1	none
Cc1[nH]c2ccccc2c1N=Nc1ccccc1C(=O)O	none
COc1ccc(-c2ccc(C(=O)O)c(=O)[nH]2)cc1	none (no result: NPY-Y2 antag)
COc1ccc(C)cc1NC(=O)c1nn(C)cc1Br	none (no result: NPY Y1 blocker, NPY-Y2 antag)
CCOC(=O)c1c(NC(=O)CSc2nnnn2CC)sc(C)c1C	none (no result: KCC2 mod)
Cc1c(Cl)ccc2c1NC(=O)[C@]21[C@@H]2C(=O)N(Cc3ccccc3)C(=O)[C@@H]2[C@@H]2CCCN21	NPY-Y1 PAM-ag 32 (no result: KCC2 mod) | NPY-Y1 pot conf inactive | NPY-Y2 counter inactive | NPY-Y1 agonist inactive | NPY-Y2 ag 11 | CNGC inh 2 inactive

High-throughput results (PubChem BioAssay)
